Screens (PubChem BioAssay)
TRPN1 ag: activates the zebrafish TRPN1 channel; HEK293 zebrafish TRPN1-YFP, Fluo-8 calcium fluorescence; 100% = response to 87 µM carbachol; hit rate 0.18% among 220,000; AID 1424; activation, % at 3 µM;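 active = activation above its plate's cutoff, the mean activation of test wells on that plate plus 3 SD, cut at about 19% in these data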;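 also: 0% = DMSO alone and 100% = 87 µM carbachol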
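Material: zebrafish TRPN1-YFP in HEK293 cells; Doses: single test compound dose, 3 µM nominal, 0.3% DMSO; Timing: dye loading 1 h at 37 °C, then 30 min room temperature; Technique: intracellular calcium fluorescence with Fluo-8; Benchmarks: high carbachol 87 µM, low DMSO alone.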
GPR7 antagonist: human neuropeptides B/W receptor 1 antagonism. P48145. GPR7-expressing cells, fluorescence antagonist assay. inhibition, % at 4.4 µM. hit rate 1.1% among 290,000. AID 1861; in the data active = inhibition above about 16%, passing the limit was not always enough;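 also: cells stimulated with the agonist NPW; 0% = agonist with vehicle and 100% = vehicle without agonist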
CRFBP-R2 block: CRF-BP/CRF-R2 complex antagonism; HEK293 CRF-R2/CRF-BP, CRF-induced calcium fluorescence; inhibition, % at 11.8 µM; hit rate 0.59% among 350,000;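 active = inhibition of the ligand-induced calcium signal above about 50% at the single tested concentration, limit read from the data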
TRPML3 ag: agonists of human TRPML3 channel. Q8TDD5. HEK293 TRPML3-YFP, Fluo-8 calcium fluorescence; 100% = the carbachol control signal. activation, % at 3 µM. hit rate 0.29% among 220,000. AID 1448;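 active = activation above its plate's cutoff, the mean activation of the plate's test wells plus 3 SD, cut at about 12% in these data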;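 also: 0% = DMSO only wells and 100% = carbachol wells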
Target sequence (Q8TDD5 whole entry, looked up): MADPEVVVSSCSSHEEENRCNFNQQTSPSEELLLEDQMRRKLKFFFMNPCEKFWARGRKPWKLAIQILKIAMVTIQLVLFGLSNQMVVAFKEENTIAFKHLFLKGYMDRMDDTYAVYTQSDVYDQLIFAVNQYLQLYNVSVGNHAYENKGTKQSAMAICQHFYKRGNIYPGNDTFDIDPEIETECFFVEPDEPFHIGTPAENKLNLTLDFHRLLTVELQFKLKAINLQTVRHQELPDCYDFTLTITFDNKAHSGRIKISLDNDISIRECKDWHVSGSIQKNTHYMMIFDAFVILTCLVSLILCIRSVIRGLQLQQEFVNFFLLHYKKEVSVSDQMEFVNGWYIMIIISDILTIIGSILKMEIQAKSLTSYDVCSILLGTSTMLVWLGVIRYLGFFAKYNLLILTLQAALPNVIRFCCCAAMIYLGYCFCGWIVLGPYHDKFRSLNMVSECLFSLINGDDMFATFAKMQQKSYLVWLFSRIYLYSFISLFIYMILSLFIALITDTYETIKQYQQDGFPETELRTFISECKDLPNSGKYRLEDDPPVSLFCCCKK
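Test system: HEK293 cells stably carrying human TRPML3-YFP; Doses: single dose, 3 µM final nominal compound, 0.3% DMSO final; Schedule: dye loading 1 h 37 °C then 30 min ambient, 125 s read; Technique: Fluo-8 calcium fluorescence; Benchmarks: high control carbachol 87 µM, low control DMSO.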
CRFBP-R2 agonist: agonists of human CRF-binding protein/CRF-R2 receptor complex | HEK293 CRF-R2/CRF-BP, calcium dye fluorescence (FLIPR); percent of saturating CRF peptide response | activation, % at 13.2 µM | hit rate 0.46% among 350,000;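 active = activation of at least 50%, plus an integration ratio under a set limit after plate pattern correction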;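 also: plate controls were neutral control wells without compound for no effect and CRF at EC100 for full effect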
An asterisk follows results filed as active. Compounds with a hit are over-represented: about 2% of the library has one in this group of screens.

For Cc1ccc(CSCC(=O)Nc2cc(S(=O)(=O)N3CCOCC3)ccc2OC(C)C)cc1 the results were CRFBP-R2 block 64* and CRFBP-R2 agonist 0.
`COCCNC(=S)N/N=C/c1ccc(-c2ccc([N+](=O)[O-])cc2)o1` gave TRPN1 ag 4, GPR7 antagonist 1, CRFBP-R2 block -63, TRPML3 ag 4 and CRFBP-R2 agonist 70*.
O=C(NCC1CCCO1)c1onc(CSc2cccc3ccccc23)c1C(=O)O (configuration not stated) was read as TRPN1 ag -1, GPR7 antagonist -10, CRFBP-R2 block 50*, TRPML3 ag 0 and CRFBP-R2 agonist -5.
`CCCCC(=O)NNC(=S)NC(=O)c1ccc([N+](=O)[O-])cc1` gave TRPN1 ag 1, GPR7 antagonist -8, CRFBP-R2 block 4, TRPML3 ag 1 and CRFBP-R2 agonist -2.
For CC1(C)CC(NC(=S)NC(=O)c2cc(Br)ccc2Cl)CC(C)(C)N1 the results were CRFBP-R2 block -9 and CRFBP-R2 agonist 1.
For COc1ccc(CN2CCN(CCc3ccccc3)C(CCO)C2)c(Cl)c1OC (configuration not stated) the results were GPR7 antagonist 4, CRFBP-R2 block 12 and CRFBP-R2 agonist -1.
`CCOC(=O)/C=c1\s/c(=C\c2c(OC)ccc3ccccc23)c(=O)n1CC(=O)NCC1CCCO1` (configuration not stated) gave TRPN1 ag 0, GPR7 antagonist 3, CRFBP-R2 block -23, TRPML3 ag 0 and CRFBP-R2 agonist 1.
COc1ccc(-n2c(=O)[nH]cc(C(=O)Nc3ccc4c(c3)OCO4)c2=O)cc1OC was read as GPR7 antagonist -3, CRFBP-R2 block 4 and CRFBP-R2 agonist -1.
`CN(C(=O)COC(=O)c1cccc(S(=O)(=O)N2CCOCC2)c1)C1CCS(=O)(=O)C1` (configuration not stated) gave CRFBP-R2 block -9 and CRFBP-R2 agonist 0.
`O=C(Nc1ncc(S(=O)(=O)c2ccc([N+](=O)[O-])cc2)s1)c1cccc2ccccc12` gave TRPN1 ag 1, GPR7 antagonist -4, CRFBP-R2 block -70, TRPML3 ag 1 and CRFBP-R2 agonist 112*.
CN(C)C(CNC(=S)Nc1cccc(Cl)c1)c1cccnc1 (configuration not stated) was read as TRPN1 ag 1, GPR7 antagonist 1, CRFBP-R2 block -3, TRPML3 ag 1 and CRFBP-R2 agonist 0.
For CC12CCCCN1CCCc1c2[nH]c2ccccc12 (configuration not stated) the results were TRPN1 ag 1, GPR7 antagonist 0, CRFBP-R2 block -4, TRPML3 ag 1 and CRFBP-R2 agonist 50*.
`C=CCCCCCCCCc1nc(SCC(C)=O)n[nH]1` gave TRPN1 ag 0, GPR7 antagonist 20*, CRFBP-R2 block 21, TRPML3 ag -1 and CRFBP-R2 agonist -1.
For CC(C)CN(C(=O)CCNC(=O)c1ccccc1Cl)C1CCS(=O)(=O)C1 (configuration not stated) the results were CRFBP-R2 block 2 and CRFBP-R2 agonist -1.
O=c1cc(-c2ccc([N+](=O)[O-])cc2)nc2cc(-c3ccc(F)cc3)[nH]n12 was read as TRPN1 ag 1, GPR7 antagonist -8, CRFBP-R2 block 75*, TRPML3 ag 0 and CRFBP-R2 agonist -3.
Screening CC(=O)Nc1sc(/C(C#N)=C\c2cccc(Cl)c2)nc1-c1ccc(C)cc1 returned TRPN1 ag 2, GPR7 antagonist -5, CRFBP-R2 block -405, TRPML3 ag 3 and CRFBP-R2 agonist 319*.
`CCC(=O)Nc1ccc2c(c1)Cc1cc(NC(=O)CC)ccc1-2` gave GPR7 antagonist -16, CRFBP-R2 block 18 and CRFBP-R2 agonist 10.
For Cc1ccc(C)c(C(C)NC(=O)c2ccccc2Br)c1 (configuration not stated) the results were TRPN1 ag -2, GPR7 antagonist -4, CRFBP-R2 block 64*, TRPML3 ag 0 and CRFBP-R2 agonist -1.
Screening C/C(CC(=O)Nc1ccc2ccccc2c1)=N\NC(=O)c1ccc(O)c(O)c1 returned GPR7 antagonist 6, CRFBP-R2 block 0 and CRFBP-R2 agonist 1.
COc1ccc(Cl)cc1N(C(=O)c1ccco1)C(C(=O)NC1CCCC1)c1ccncc1 (configuration not stated) was read as GPR7 antagonist 17, CRFBP-R2 block -1 and CRFBP-R2 agonist -1.
For N#C/C(=N/Nc1ccc(OC(F)(F)F)cc1)C(N)=S the results were TRPN1 ag 23*, GPR7 antagonist 8, CRFBP-R2 block 36, TRPML3 ag 15* and CRFBP-R2 agonist 41.
